Rows were chosen to be rich in hits. Some 2.3% of all compounds tested hit in one or more screens of this group.
Cneo AK release: causes C. neoformans cell lysis; adenylate kinase release luminescence, 4 h; normalised: neutral wells 0, clomiphene wells 100; lysis activity, % at 15 µM; 360,000 tested, 0.2% active; AID 651654;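 active = mean lysis activity across replicates of at least 80%, whatever share of replicates individually reach that level; inactive = mean lysis activity below 80%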
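Schedule: static 4 h at 37 °C with compound, 1 h detection; system: C. neoformans cells; benchmarks: Clomiphene as positive control; buffer or medium: fresh YPD medium; measure: luminescence rise reflecting yeast cell lysis; measured by: luminescent adenylate kinase detection reagent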
C2C12 statin: suppressors of simvastatin-induced myotoxicity in C2C12 myotubes; ATP luminescence, 48 h; scaled: DMSO 0, geranylgeraniol control 100; rescue of ATP level, % at 7.49 µM; 330,000 tested, 0.78% active;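 active = mean ATP rescue above about 67%, or every replicate alone reaching that limit, limit read from the data, passing the limit was not always enough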;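 also: myotubes were challenged with 10 µM simvastatin during compound exposure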
DENV2 CPE: protects cells from dengue virus 2 cytopathic effect | DENV2-infected cells, cytopathic effect rescue, plate reader | CPE inhibition, % at 9.99 µM | 350,000 tested, 1.7% active; in the data active = CPE inhibition above about 20%, passing the limit was not always enough; tested in BHK-21 cells;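 also: 0% = median of neutral control wells and 100% = median of positive control wells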
ERp5 inh: inhibitors of human ERp5; 350,000 tested, 0.05% active; Q15084; ERp5 insulin aggregation, absorbance 650 nm, 90 min; AID 651711; inhibition, % at 9.99 µM;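 active = mean replicate inhibition above about 25%, with every replicate also reaching it, limit read from the data, passing the limit was not always enough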
F508del corr: correctors of CFTR F508del function in bronchial epithelial cells; CFBE cells, YFP halide quenching; stimulated with forskolin plus potentiator P3; % fluorescence drop versus neutral controls; activity (quench increase), % at 7.58 µM; 350,000 tested, 0.36% active;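 active = mean added fluorescence quench of at least 8% versus neutral control, with both replicates also reaching 8%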;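 also: cells transiently co-express mutant CFTR-F508del with the halide-sensitive YFP; corrector assay measuring rescue of mutant channel to the surface after 24 h compound exposure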
PDI inh: blocks human protein disulfide isomerase activity; P07237; PDI insulin aggregation turbidity, A650, 90 min; inhibition, % at 10 µM; 350,000 tested, 0.052% active; AID 588391;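 active = mean inhibition across replicates of 30% or more, whatever share of single replicates reach that level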
Target sequence (P07237 whole entry, looked up): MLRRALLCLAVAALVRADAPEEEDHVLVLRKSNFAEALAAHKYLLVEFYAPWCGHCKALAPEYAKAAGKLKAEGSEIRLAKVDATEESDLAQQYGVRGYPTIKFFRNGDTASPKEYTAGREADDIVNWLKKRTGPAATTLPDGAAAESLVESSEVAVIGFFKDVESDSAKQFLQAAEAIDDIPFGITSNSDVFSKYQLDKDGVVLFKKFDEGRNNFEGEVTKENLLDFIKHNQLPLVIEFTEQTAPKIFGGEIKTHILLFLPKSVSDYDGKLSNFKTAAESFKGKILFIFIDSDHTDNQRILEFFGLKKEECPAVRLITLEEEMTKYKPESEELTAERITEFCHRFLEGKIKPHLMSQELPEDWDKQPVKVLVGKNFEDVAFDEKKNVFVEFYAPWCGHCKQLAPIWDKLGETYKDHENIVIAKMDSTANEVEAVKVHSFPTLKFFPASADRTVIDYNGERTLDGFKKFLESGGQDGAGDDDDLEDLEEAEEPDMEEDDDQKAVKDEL
An asterisk follows results filed as active; ! = not active in a repeat.

`CN(C)CC(=O)N1CC2(C1)[C@@H](c1ccccc1)[C@@H](CO)N2C(=O)C1CCCC1` gave DENV2 CPE 3, ERp5 inh -4 and F508del corr 1.
C[C@@H]1CN([C@@H](C)CO)C(=O)Cc2cc(NS(=O)(=O)c3cccs3)ccc2O[C@H]1CN(C)Cc1ccc(Cl)c(Cl)c1 was read as Cneo AK release 2, C2C12 statin -15, DENV2 CPE 1, ERp5 inh -3 and F508del corr -1.
Screening N#C[C@@H]1[C@H](c2ccccc2C2=CCCC2)[C@@H](CO)N1C(=O)c1cccc(F)c1 returned DENV2 CPE 15, ERp5 inh -1 and F508del corr 2.
COc1ccc(S(=O)(=O)Nc2ccc3c(c2)C(=O)N([C@@H](C)CO)C[C@@H](C)[C@@H](CN(C)S(=O)(=O)c2ccc(Cl)cc2)OCCCC[C@H](C)O3)cc1 was read as Cneo AK release -14, DENV2 CPE 35*, ERp5 inh -4 and F508del corr 1.
N#C[C@H]1[C@@H](c2ccc(C#CC3CCCC3)cc2)[C@@H](CO)N1S(=O)(=O)c1ccccc1 was read as Cneo AK release 9, C2C12 statin -302, DENV2 CPE -5, ERp5 inh -4 and F508del corr -1.
COc1ccc(CN(C)C[C@H]2OCCCC[C@H](C)Oc3ccc(NS(=O)(=O)c4ccc(Cl)cc4)cc3C(=O)N([C@@H](C)CO)C[C@@H]2C)cc1 was read as Cneo AK release 1, DENV2 CPE 30*, ERp5 inh 1 and F508del corr 1.
Screening COc1ccc(NC(=O)[C@@H]2CC=C[C@@H]3CCN(Cc4ccccc4)C(=O)[C@@H]32)cc1 returned Cneo AK release 0, C2C12 statin 7, DENV2 CPE 25*, ERp5 inh 5, F508del corr 1 and PDI inh -1.
`CCN(C(=O)COC(=O)c1cccc2ccccc12)c1c(N)n(Cc2ccccc2)c(=O)[nH]c1=O` gave Cneo AK release 0, C2C12 statin 16, DENV2 CPE 7, ERp5 inh -10, F508del corr 18* and PDI inh -6.
For O=C(NCc1ccccc1)c1ccc(C(=O)NCc2ccccc2)cc1 the results were DENV2 CPE -2, ERp5 inh -1, F508del corr -2 and PDI inh 9.
For [N-]=[N+]=NCc1ccccc1C[C@]1(C(N)=O)N=C(c2ccc(OCCCO)cc2)O[C@H]1c1ccccc1 the results were Cneo AK release 2, DENV2 CPE 25*, ERp5 inh 1 and F508del corr 3.
`CO[C@H]1CN(C)C(=O)c2cc(NC(=O)c3ccc4c(c3)OCO4)ccc2OC[C@H](C)N(CCC(F)(F)F)C[C@@H]1C` gave DENV2 CPE 23* and F508del corr 0.
CNC[C@H]1Oc2ccc(NC(=O)Cc3cn(C)c4ccccc34)cc2C(=O)N([C@@H](C)CO)C[C@@H]1C was read as Cneo AK release -1, C2C12 statin -20, DENV2 CPE 6, ERp5 inh 0 and F508del corr 0.
Screening COc1ccc(NC(=O)Nc2ccc3c(c2)C(=O)N([C@@H](C)CO)C[C@@H](C)[C@@H](CN(C)C(=O)C2CCCCC2)OCCCC[C@H](C)O3)cc1 returned Cneo AK release 1, C2C12 statin -11, DENV2 CPE -17, ERp5 inh 1 and F508del corr 1.
`CCOc1ccccc1C(=O)N(C)Cc1cc2ccccc2[nH]c1=O` gave Cneo AK release 18, C2C12 statin -9 and PDI inh 9.
`COc1ccccc1S(=O)(=O)N1CC[C@@H]2[C@H](CO)Nc3ccc(-c4ccccc4)cc3[C@@H]21` gave Cneo AK release -2, C2C12 statin -14, DENV2 CPE 0, ERp5 inh -1 and F508del corr 1.
`CCO[C@H]1OC(C(=O)N2CCCC2)=C[C@@H](c2ccc3c(c2)OCO3)[C@@H]1CCCO` gave Cneo AK release 13, DENV2 CPE -6, ERp5 inh 2 and F508del corr -2.
Screening C[C@@H]1CCCCO[C@@H](CN(C)C(=O)CCC(F)(F)F)[C@@H](C)CN([C@H](C)CO)C(=O)c2cc(NC(=O)Nc3ccc4c(c3)OCO4)ccc2O1 returned Cneo AK release 1, C2C12 statin 38, DENV2 CPE 42*, ERp5 inh -1 and F508del corr 0.
Cn1cnc(S(=O)(=O)N2CCCCN3[C@H](C2)[C@@H](c2ccc(-c4ccccc4)cc2)[C@@H]3CO)c1 was read as Cneo AK release -1, DENV2 CPE 6, ERp5 inh 1 and F508del corr 2.
For COc1ccc(NC(=O)N(C)C[C@H]2Oc3ccc(NC(=O)Cn4cnnn4)cc3C(=O)N([C@@H](C)CO)C[C@H]2C)cc1 the results were Cneo AK release -1, C2C12 statin 46, DENV2 CPE -5, ERp5 inh 5 and F508del corr -2.
Screening COc1ccc(NC(=O)Nc2ccc3c(c2)CC(=O)N([C@H](C)CO)C[C@@H](C)[C@H](CN(C)Cc2ccc(C(=O)Nc4ccccc4N)cc2)O3)cc1 returned DENV2 CPE 55*, ERp5 inh 3 and F508del corr -3.
Screening CCOc1cc(NC(=O)C2CC2)c(OCC)cc1NC(=O)c1ccccn1 returned Cneo AK release 4, C2C12 statin 121* and PDI inh -5.
`COC(=O)C1=C(C(=O)OC)[C@@H]2N(C)c3ccccc3[C@@]23C[C@@H](CO)N(C(=O)c2cccs2)C3=N1` gave Cneo AK release -1, C2C12 statin -6, DENV2 CPE -8, ERp5 inh -6, F508del corr -1 and PDI inh 2.
`C[C@H](CO)N1C[C@H](C)[C@H](CN(C)C(=O)Nc2ccc(F)cc2)Oc2ncc(C3=CCCCC3)cc2C1=O` gave Cneo AK release 8, C2C12 statin -34, DENV2 CPE 33*, ERp5 inh 2 and F508del corr -4.
Screening COc1ccc(CN(C)C[C@@H]2OCCCC[C@H](C)Oc3ccc(NS(=O)(=O)c4cn(C)cn4)cc3C(=O)N([C@@H](C)CO)C[C@H]2C)cc1 returned Cneo AK release 45, DENV2 CPE -2, ERp5 inh -2 and F508del corr 1.
C[C@@H]1CN([C@@H](C)CO)C(=O)c2cc(C#CC(C)(C)O)cnc2O[C@@H]1CN(C)C(=O)CN(C)C was read as Cneo AK release 2, C2C12 statin -6, DENV2 CPE -2, ERp5 inh -6 and F508del corr -3.

From PubChem
